Measured values taken from ChEMBL document CHEMBL1140683, “N-4-Pyrimidinyl-1H-indazol-4-amine inhibitors of Lck: indazoles as phenol isosteres with improved pharmacokinetics” (Bioorg Med Chem Lett, 2007).

What was measured:
[1] = molecular target: Proto-oncogene tyrosine-protein kinase LCK (Mus musculus, UniProt P06240); assay: Inhibition of murine Lck by TR-FRET assay
[2] = molecular target: Tyrosine-protein kinase BTK (Homo sapiens, UniProt Q06187); assay: Inhibition of Btk
[3] = molecular target: Tyrosine-protein kinase Lyn (Homo sapiens, UniProt P07948); assay: Inhibition of Lyn
Tyrosine-protein kinase Lyn, sequence (P07948 whole entry): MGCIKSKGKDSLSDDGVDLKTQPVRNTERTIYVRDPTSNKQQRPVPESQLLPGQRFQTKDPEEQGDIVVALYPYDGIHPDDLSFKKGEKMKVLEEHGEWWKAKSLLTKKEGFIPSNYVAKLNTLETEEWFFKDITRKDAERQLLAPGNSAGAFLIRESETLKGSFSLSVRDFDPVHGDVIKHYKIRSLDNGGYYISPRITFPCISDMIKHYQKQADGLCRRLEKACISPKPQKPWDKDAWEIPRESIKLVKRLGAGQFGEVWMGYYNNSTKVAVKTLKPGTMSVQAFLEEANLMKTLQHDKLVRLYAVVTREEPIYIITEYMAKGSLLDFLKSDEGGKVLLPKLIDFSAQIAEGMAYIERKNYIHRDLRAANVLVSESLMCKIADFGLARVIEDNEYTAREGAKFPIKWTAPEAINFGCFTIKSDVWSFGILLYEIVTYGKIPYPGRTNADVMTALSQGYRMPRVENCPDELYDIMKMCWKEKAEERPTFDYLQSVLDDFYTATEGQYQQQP

[4] = molecular target: T1, Tyrosine-protein kinase TXK (Homo sapiens, UniProt P42681); assay: Inhibition of Txk
T1 sequence (P42681 whole entry): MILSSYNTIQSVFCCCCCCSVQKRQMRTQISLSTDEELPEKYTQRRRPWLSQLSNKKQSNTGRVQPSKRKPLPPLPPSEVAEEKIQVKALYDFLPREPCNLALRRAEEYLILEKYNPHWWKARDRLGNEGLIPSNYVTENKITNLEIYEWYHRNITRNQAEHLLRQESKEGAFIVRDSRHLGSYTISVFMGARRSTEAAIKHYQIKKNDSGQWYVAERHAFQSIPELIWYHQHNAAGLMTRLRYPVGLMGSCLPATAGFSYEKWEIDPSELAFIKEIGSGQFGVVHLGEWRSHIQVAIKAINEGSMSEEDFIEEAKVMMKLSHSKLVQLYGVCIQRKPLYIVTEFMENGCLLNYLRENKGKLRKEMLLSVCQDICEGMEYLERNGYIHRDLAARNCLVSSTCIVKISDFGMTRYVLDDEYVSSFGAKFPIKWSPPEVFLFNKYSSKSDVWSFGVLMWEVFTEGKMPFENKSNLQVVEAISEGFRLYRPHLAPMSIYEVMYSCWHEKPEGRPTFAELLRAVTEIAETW

[5] = Plasma clearance in BALB/c mouse at 1 mg/kg, iv; assay type: ADME, organism-based; set-up: dose 1 mg/kg, route intravenous
Outline: (§1)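 Blood sampled over 8 h. Plasma protein-precipitated with acetonitrile, dried under nitrogen, reconstituted in 10:90 acetonitrile:water. Quantified by LC-MS/MS on an ODS3 column with a 0.1% formic acid water/acetonitrile gradient.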

[6] = Volume of distribution at steady state in BALB/c mouse at 1 mg/kg, iv; assay type: ADME, organism-based; set-up: dose 1 mg/kg, route intravenous; conditions: in vivo, read-out: Vdss; outline: as §1
[7] = Half life in BALB/c mouse at 1 mg/kg, iv; assay type: ADME, organism-based; set-up: dose 1 mg/kg, route intravenous; conditions: in vivo; outline: as §1
[8] = AUC (0 to t) in BALB/c mouse at 1 mg/kg, iv; assay type: ADME, organism-based; set-up: dose 1 mg/kg, route intravenous; conditions: plasma; outline: as §1
[9] = AUC (0 to t) in BALB/c mouse at 1 mg/kg, po; assay type: ADME, organism-based; set-up: dose 1 mg/kg, route oral; conditions: plasma; outline: as §1
[10] = Oral bioavailability in BALB/c mouse at 1 mg/kg, po; assay type: ADME, organism-based; conditions: in vivo; outline: as §1
[11] = molecular target: Tyrosine-protein kinase SYK (Homo sapiens, UniProt P43405)
[12] = molecular target: Tyrosine-protein kinase Lck (Homo sapiens, UniProt P06239); assay: Inhibition of human Lck by TR-FRET assay
Tyrosine-protein kinase Lck, sequence (P06239 whole entry): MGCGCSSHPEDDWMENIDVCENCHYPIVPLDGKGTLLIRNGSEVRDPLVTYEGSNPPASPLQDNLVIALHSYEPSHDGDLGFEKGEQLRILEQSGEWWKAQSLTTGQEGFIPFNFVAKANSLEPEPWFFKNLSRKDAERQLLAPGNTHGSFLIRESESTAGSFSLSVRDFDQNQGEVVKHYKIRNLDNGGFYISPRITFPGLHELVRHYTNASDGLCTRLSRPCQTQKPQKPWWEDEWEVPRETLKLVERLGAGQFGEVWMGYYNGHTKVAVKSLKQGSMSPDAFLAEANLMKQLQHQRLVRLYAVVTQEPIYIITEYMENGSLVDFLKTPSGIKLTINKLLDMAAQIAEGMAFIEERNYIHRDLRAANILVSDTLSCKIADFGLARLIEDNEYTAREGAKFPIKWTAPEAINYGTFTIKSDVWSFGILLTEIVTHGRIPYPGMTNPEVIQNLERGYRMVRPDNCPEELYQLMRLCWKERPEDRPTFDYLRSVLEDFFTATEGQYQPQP

[13] = Plasma clearance in BALB/c mouse at 2.5 mg/kg, iv; assay type: ADME, organism-based; set-up: dose 2.5 mg/kg, route intravenous; outline: as §1
[14] = Volume of distribution at steady state in BALB/c mouse at 2.5 mg/kg, iv; assay type: ADME, organism-based; set-up: dose 2.5 mg/kg, route intravenous; conditions: in vivo, read-out: Vdss; outline: as §1
[15] = Half life in BALB/c mouse at 2.5 mg/kg, iv; assay type: ADME, organism-based; set-up: dose 2.5 mg/kg, route intravenous; conditions: in vivo; outline: as §1
[16] = AUC (0 to t) in BALB/c mouse at 2.5 mg/kg, iv; assay type: ADME, organism-based; set-up: dose 2.5 mg/kg, route intravenous; conditions: plasma; outline: as §1
[17] = AUC (0 to t) in BALB/c mouse at 10 mg/kg, po; assay type: ADME, organism-based; set-up: dose 10 mg/kg, route oral; conditions: plasma; outline: as §1
[18] = Oral bioavailability in BALB/c mouse at 10 mg/kg, po; assay type: ADME, organism-based; conditions: in vivo; outline: as §1

Proto-oncogene tyrosine-protein kinase LCK, sequence (P06240 whole entry): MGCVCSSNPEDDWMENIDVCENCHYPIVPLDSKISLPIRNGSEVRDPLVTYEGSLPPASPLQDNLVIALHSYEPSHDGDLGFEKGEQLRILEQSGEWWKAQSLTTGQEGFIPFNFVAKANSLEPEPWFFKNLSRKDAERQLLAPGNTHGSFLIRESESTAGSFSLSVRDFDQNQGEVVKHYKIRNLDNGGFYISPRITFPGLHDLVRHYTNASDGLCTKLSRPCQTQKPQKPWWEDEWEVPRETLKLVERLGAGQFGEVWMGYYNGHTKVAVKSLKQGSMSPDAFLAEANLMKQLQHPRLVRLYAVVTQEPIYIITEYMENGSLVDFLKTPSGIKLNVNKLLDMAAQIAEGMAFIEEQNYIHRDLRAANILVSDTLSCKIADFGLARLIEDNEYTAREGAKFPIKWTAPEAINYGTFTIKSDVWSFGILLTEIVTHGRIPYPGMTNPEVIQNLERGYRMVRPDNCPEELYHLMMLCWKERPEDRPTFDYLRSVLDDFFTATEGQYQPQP
Tyrosine-protein kinase BTK, sequence (Q06187 whole entry): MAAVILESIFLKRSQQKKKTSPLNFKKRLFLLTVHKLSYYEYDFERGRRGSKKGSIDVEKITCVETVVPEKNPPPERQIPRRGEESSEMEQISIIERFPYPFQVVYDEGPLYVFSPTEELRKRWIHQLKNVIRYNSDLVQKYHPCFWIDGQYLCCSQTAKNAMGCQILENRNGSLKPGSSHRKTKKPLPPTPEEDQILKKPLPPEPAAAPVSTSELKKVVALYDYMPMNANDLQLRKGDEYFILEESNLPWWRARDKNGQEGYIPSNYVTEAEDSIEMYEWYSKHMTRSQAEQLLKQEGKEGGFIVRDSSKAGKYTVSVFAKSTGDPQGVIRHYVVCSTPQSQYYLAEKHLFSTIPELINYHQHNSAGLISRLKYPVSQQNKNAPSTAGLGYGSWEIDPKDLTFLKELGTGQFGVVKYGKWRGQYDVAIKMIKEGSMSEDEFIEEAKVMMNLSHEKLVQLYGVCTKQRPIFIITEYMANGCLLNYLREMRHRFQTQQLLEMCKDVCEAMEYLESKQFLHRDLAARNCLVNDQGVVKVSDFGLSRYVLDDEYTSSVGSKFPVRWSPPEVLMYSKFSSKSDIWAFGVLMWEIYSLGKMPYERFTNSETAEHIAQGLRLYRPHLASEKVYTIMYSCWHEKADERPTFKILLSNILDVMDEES

| IC50 [1] [nM] | SMILES | other results |
| --- | --- | --- |
| 19 | Cc1ccc2[nH]ncc2c1Nc1ccnc(Nc2cccc(S(N)(=O)=O)c2)n1 | IC50 [2]: 69 nM; IC50 [3]: 430 nM; IC50 [4]: 220 nM; clearance [5]: 22.4 mL/min/kg; Vd [6]: 0.7 L/kg; half-life [7]: 31.8 min; AUC(0-t) [8]: 743 ng·h/mL; AUC(0-t) [9]: 190 ng·h/mL; bioavailability [10]: 25%; IC50 [11]: 620 nM |
| 9300 | Cc1ccc(C(=O)N(C)C)cc1Nc1ccnc(Nc2cccc(C(N)=O)c2)n1 |  |
| 7700 | Cc1ccc(NS(C)(=O)=O)cc1Nc1ccnc(Nc2cccc(C(N)=O)c2)n1 |  |
| 2700 | COc1cccc(Nc2ccnc(Nc3cccc(C(N)=O)c3)n2)c1 |  |
| 1800 | CC(=O)N(C)c1cccc(Nc2ccnc(Nc3cccc(C(N)=O)c3)n2)c1 |  |
| 13 | Cc1ccc(O)cc1Nc1ccnc(Nc2cccc(C(N)=O)c2)n1 | IC50 [12]: 14 nM; IC50 [2]: 9 nM; IC50 [3]: 3 nM; IC50 [4]: 2 nM |
| 130 | NC(=O)c1cccc(Nc2nccc(Nc3cccc(O)c3)n2)c1 |  |
| 1100 | NC(=O)c1cccc(Nc2nccc(Nc3ccc(F)cc3F)n2)c1 |  |
| 350 | NS(=O)(=O)c1cccc(Nc2nccc(Nc3ccc(F)cc3F)n2)c1 |  |
| 16000 | Cn1cnc2ccc(Nc3ccnc(Nc4cccc(C(N)=O)c4)n3)cc21 |  |
| 100 | Cc1cccc(O)c1Nc1ccnc(Nc2cccc(C(N)=O)c2)n1 |  |
| 270 | Cc1ccc(F)cc1Nc1ccnc(Nc2cccc(C(N)=O)c2)n1 |  |
| 86 | COc1ccc(C)c(Nc2ccnc(Nc3cccc(C(N)=O)c3)n2)c1 |  |
| 97 | Cc1ccc(N)cc1Nc1ccnc(Nc2cccc(C(N)=O)c2)n1 |  |
| 190 | Cc1ccc(Nc2ccnc(Nc3cccc(C(N)=O)c3)n2)cc1O |  |
| 41 | NC(=O)c1cccc(Nc2nccc(Nc3cc(O)ccc3Br)n2)c1 |  |
| 40 | Cc1cc(O)ccc1Nc1ccnc(Nc2cccc(C(N)=O)c2)n1 |  |
| 1800 | Cn1cnc2cc(Nc3ccnc(Nc4cccc(C(N)=O)c4)n3)ccc21 |  |
| 4400 | NC(=O)c1cccc(Nc2nccc(Nc3ccc4nn[nH]c4c3)n2)c1 |  |
| 560 | NC(=O)c1cccc(Nc2nccc(Nc3cccc4ncccc34)n2)c1 |  |

| IC50 [1] [nM] | SMILES | other results |
| --- | --- | --- |
| 1600 | Cn1ncc2c(Nc3ccnc(Nc4cccc(C(N)=O)c4)n3)cccc21 |  |
| 2800 | Cc1ccc2c(cnn2C)c1Nc1ccnc(Nc2cccc(C(N)=O)c2)n1 |  |
| 5600 | Cc1nc2c(Nc3ccnc(Nc4cccc(C(N)=O)c4)n3)cccc2[nH]1 |  |
| 520 | Cc1cc(Nc2ccnc(Nc3cccc(C(N)=O)c3)n2)c2cn[nH]c2c1 |  |
| 55 | Cc1ccc(Nc2ccnc(Nc3cccc(C(N)=O)c3)n2)c2cn[nH]c12 |  |
| 1400 | NC(=O)c1cccc(Nc2nccc(Nc3cccc4cn[nH]c34)n2)c1 |  |
| 3000 | NC(=O)c1cccc(Nc2nccc(Nc3ccc4[nH]ncc4c3)n2)c1 |  |
| 33 | NS(=O)(=O)c1cccc(Nc2nccc(Nc3cccc4[nH]ncc34)n2)c1 |  |
| 380 | Cc1ccc(Cl)cc1Nc1ccnc(Nc2cccc(C(N)=O)c2)n1 |  |
| 54 | COc1ccc(C)c(Nc2ccnc(Nc3cccc(S(N)(=O)=O)c3)n2)c1 |  |
| 3000 | NC(=O)c1cccc(Nc2nccc(Nc3ccc4ncsc4c3)n2)c1 |  |
| 73 | Cc1cc(O)cc(Nc2ccnc(Nc3cccc(C(N)=O)c3)n2)c1 |  |
| 880 | CC(C)c1ccc(O)cc1Nc1ccnc(Nc2cccc(C(N)=O)c2)n1 |  |
| 8200 | Cn1ncc2ccc(Nc3ccnc(Nc4cccc(C(N)=O)c4)n3)cc21 |  |
| 3300 | NC(=O)c1cccc(Nc2nccc(Nc3cccc(F)c3)n2)c1 |  |
| 1300 | Cc1ccc(C(N)=O)cc1Nc1ccnc(Nc2cccc(C(N)=O)c2)n1 |  |
| 89 | Cc1ccccc1Nc1ccnc(Nc2cccc(C(N)=O)c2)n1 |  |
| 3400 | Cc1ccc(CN)cc1Nc1ccnc(Nc2cccc(C(N)=O)c2)n1 |  |
| 100 | NC(=O)c1cccc(Nc2nccc(Nc3cccc4[nH]ncc34)n2)c1 [GW782612X] |  |

| SMILES | IC50 [1] [nM] | other results |
| --- | --- | --- |
| Cc1ccc(O)cc1Nc1ccnc(Nc2cccc(S(N)(=O)=O)c2)n1 | 8.5 | IC50 [3]: 1 nM; IC50 [4]: 0.4 nM; clearance [13]: 65.5 mL/min/kg; Vd [14]: 0.3 L/kg; half-life [15]: 7.2 min; AUC(0-t) [16]: 635 ng·h/mL; AUC(0-t) [17]: 2 ng·h/mL; bioavailability [18]: < 1%; IC50 [11]: 4 nM |
| Cc1ccc2[nH]ncc2c1Nc1ccnc(Nc2cccc(C(N)=O)c2)n1 | 12 | IC50 [2]: 97 nM; IC50 [3]: 40 nM; IC50 [4]: 28 nM; IC50 [11]: 220 nM |
| NC(=O)c1cccc(Nc2nccc(Nc3cccc4nn[nH]c34)n2)c1 | 490 |  |
